PP5 inh: blocks human protein phosphatase 5 activity | P53041 | purified PP5c, OMFP substrate fluorescence | inhibition, % at 6.7 µM | actives 0.18% (n = 320,000) | AID 1987;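 active = inhibition above the campaign's mean inhibition across all tested compounds plus 3 SD, cut at about 9.5% in these data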;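 note: 0% = DMSO only and 100% = 100 µM cantharidin control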
TDP2 inh: blocks human TDP2 phosphodiesterase activity; O95551; inhibition, % at 12.8 µM; actives 0.34% (n = 370,000); recombinant TDP2, T5PNP hydrolysis, p-nitrophenol absorbance 415 nm;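 active = inhibition above the mean of all tested compounds plus 3 SD, set per campaign, cut at about 25% in these data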;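 note: 0% = DMSO with enzyme and 100% = buffer with substrate but no TDP2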
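Assay system: Recombinant human TDP2 | Quantity: 120 nM TDP2 per well | Incubation: 2 h at 37 °C | Signal: Epi absorbance | Evaluation: Percent inhibition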
PP1 inh: PP1-alpha (human) inhibition in PP5 counter-screen; AID 2235; actives 0.9% (n = 320,000); purified PP1alpha, OMFP fluorescence; P62136; inhibition, % at 6.7 µM;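 active = inhibition above the mean inhibition of all tested compounds plus 3 SD, computed separately for each screening campaign, cut at about 15% in these data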
Apaf1 inhib: human Apaf-1 inhibition; O14727; reconstituted apoptosome caspase-3 activity, DEVD-Rh110 fluorescence; inhibition, % at 20 µM; actives 0.71% (n = 330,000); active = inhibition of at least 40% at 20 µM;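 note: plate controls were DMSO wells for no effect and DEVD-CHO caspase inhibitor wells for full effect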
Target sequence (O14727 whole entry, looked up): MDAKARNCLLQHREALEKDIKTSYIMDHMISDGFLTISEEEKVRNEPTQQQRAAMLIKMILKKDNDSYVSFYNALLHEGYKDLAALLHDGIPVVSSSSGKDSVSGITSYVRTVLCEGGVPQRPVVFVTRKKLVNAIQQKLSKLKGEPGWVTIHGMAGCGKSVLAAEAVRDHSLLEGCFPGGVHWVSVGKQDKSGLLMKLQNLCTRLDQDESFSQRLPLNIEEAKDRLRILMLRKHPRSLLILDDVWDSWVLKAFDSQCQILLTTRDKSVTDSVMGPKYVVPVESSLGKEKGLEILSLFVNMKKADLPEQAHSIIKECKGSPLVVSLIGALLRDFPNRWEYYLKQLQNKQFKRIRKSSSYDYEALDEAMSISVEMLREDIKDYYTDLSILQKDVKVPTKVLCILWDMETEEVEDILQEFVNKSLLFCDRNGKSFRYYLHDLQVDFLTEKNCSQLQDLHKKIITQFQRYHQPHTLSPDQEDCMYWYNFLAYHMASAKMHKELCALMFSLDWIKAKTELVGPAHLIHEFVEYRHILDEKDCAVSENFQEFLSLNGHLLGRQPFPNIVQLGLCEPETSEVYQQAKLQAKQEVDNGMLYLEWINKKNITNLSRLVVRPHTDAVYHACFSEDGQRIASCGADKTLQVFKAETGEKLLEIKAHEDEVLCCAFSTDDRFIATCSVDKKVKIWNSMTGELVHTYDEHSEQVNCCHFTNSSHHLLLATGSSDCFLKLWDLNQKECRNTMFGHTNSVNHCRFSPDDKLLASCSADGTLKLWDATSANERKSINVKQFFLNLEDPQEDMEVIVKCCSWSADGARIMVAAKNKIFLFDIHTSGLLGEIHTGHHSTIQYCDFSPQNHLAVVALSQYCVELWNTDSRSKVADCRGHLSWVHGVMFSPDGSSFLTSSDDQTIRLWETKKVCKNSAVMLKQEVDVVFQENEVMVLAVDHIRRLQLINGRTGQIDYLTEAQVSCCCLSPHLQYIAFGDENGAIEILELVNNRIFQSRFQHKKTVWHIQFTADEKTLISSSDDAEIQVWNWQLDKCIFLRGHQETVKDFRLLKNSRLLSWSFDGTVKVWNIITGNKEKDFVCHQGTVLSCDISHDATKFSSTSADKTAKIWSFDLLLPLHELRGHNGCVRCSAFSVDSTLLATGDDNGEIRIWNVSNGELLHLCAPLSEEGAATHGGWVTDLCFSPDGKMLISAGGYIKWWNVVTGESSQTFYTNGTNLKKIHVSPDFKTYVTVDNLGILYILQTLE
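detection = Rh110 fluorescence intensity | test system = biochemical Apaf-1 apoptosome reconstitution | also added = cytochrome c and DEVD-Rh110 substrate | schedule = 30 min plus 50 min, RT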
GSTO1 inh: counter-screen for RBBP9 inhibitors: inhibitors of human GSTO1; P78417; recombinant GSTO1, activity-based probe fluorescence polarization; inhibition, % at 5.96 µM; actives 1.1% (n = 300,000); AID 1974;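 active = inhibition above the campaign mean inhibition plus 3 SD, cut at about 35% in these data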;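 note: 0% = GSTO1-1 with DMSO and 100% = wells lacking GSTO1-1 enzyme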
GSTO1 inh conf: GSTO1 (human) inhibition, confirmation; shares compounds with GSTO1 inh; recombinant GSTO1, probe fluorescence polarization; inhibition, % at 5.96 µM; actives 54% (n = 2,400);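 active = inhibition above the primary screen's cutoff, its mean inhibition plus 3 SD, cut at about 35% in these data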;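 note: loss of polarization as inhibitors block binding of rhodamine sulfonate ester activity probe; 0% = GSTO1 with DMSO and 100% = wells lacking GSTO1 enzyme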
PP5 conf: PP5 (human) inhibition, confirmation | shares compounds with PP5 inh | Purified PP5, fluorogenic phosphatase substrate, fluorescence | inhibition, % at 6.7 µM | actives 22% (n = 460); in the data active = inhibition above about 9.5%
PP1 counter 3x: inhibits human PP1 phosphatase in PP5 counter-screen; shares compounds with PP5 inh; PP1 enzyme, fluorescent phosphatase substrate; inhibition, % at 6.7 µM; actives 4% (n = 460); in the data active = inhibition above about 16%
Apaf-1 inh conf: Apaf-1 inhibition, single-dose confirmed; shares compounds with Apaf1 inhib; reconstituted apoptosome, caspase-3 DEVD-Rh110 fluorescence; inhibition, % at 20 µM; actives 25% (n = 1,800); AID 504614;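 active = mean inhibition of at least 40% at 20 µM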;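 note: plate controls were DMSO wells for no effect and DEVD-CHO caspase inhibitor control wells for full effect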
Rh110 interf inh: counter-screen for Apaf-1 inhibitors: fluorescence interference; AID 504615; shares compounds with Apaf1 inhib; Rh110 fluorescence interference, quenched caspase reaction; activation (fluorescence interference), % at 20 µM; 1,800 tested, under 10 active;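 active = signal rise of 40% or more at 20 µM, treated as a fluorescence artifact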
Apaf1 inh interf: counter-screen for Apaf-1 inhibitors: fluorescence interference, dose response; shares compounds with Apaf1 inhib; fluorescence interference counterscreen, Apaf-1 assay format; IC50, µM; 460 tested, under 10 active; AID 588538; call rule not given here
TDP2 inh conf: confirmation of human TDP2 inhibitors; shares compounds with TDP2 inh; recombinant human TDP2, absorbance read-out; inhibition, % at 12.8 µM; actives 22% (n = 1,100); AID 743263; in the data active = inhibition above about 25%;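 note: 0% = vehicle with enzyme and 100% = no enzyme buffer only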
An asterisk follows results filed as active; / = not tested or not shown. This is a sample that favours compounds with a hit; in the whole collection about 2.1% have one here.

SMILES	PP5 inh	TDP2 inh	PP1 inh	Apaf1 inhib	GSTO1 inh	GSTO1 inh conf	TDP2 inh conf	others
Nc1[nH]c(C(=O)c2ccc(Cl)cc2)c(-c2ccc(Br)cc2)c1C(=O)NCc1ccc(Cl)cc1Cl	/	6	/	/	/	/	/
COc1ccc(N2CCN(CCNS(=O)(=O)c3ccc(Br)s3)CC2)cc1	/	8	/	/	/	/	/
COc1cc(OC)c(C2CC(=O)N3CN(c4ccccc4)CSC3=C2C#N)cc1OC (centres undefined)	-2	0	3	6	3	/	/
NS(=O)(=O)c1ccc(NC2=CC(=O)C(=O)c3ccccc32)cc1	11*	61*	1	95*	84*	88*	63*	PP5 conf=37*;PP1 counter 3x=7;Apaf-1 inh conf=98*;Rh110 interf inh=-2;Apaf1 inh interf=>100
C=CCN(C(=O)[C@@H](CCCC)[C@@H](O)c1ccc2ccccc2c1)c1ccccc1	/	-16	/	/	/	/	/
O=C(COC(=O)c1ccc([N+](=O)[O-])s1)NCc1ccc(F)cc1	3	59*	-1	34	43*	16	23
Cc1[nH][nH]c(=O)c1C(c1ccc(O)c(Br)c1)c1c(C)[nH][nH]c1=O	1	12	-3	12	25	/	/
O=C(C1CCCN(S(=O)(=O)c2ccccc2F)C1)N1CCN(Cc2ccccc2)CC1 (centres undefined)	/	6	/	/	/	/	/
CCCCCCCCN1C(=O)[C@H](CC(=O)N2CCCC2)C[C@@]2(C(=O)OC)CC(C)(C)CC=C12	/	-4	/	/	/	/	/
CCCCn1c(N)c(N(CC(C)C)C(=O)c2ccc(COc3ccccc3)o2)c(=O)[nH]c1=O	-1	8	-4	2	0	/	/
Cc1oc2c(c1C(=O)c1ccccc1)C(=O)C(=O)c1ccccc1-2	4	38*	1	91*	85*	91*	55*
C=Cc1ccc(C(=O)N(Cc2ccc(F)cc2)C(C(=O)N(C)C2CCCC2)c2ccc(OC)c(OC)c2)cc1 (centres undefined)	/	-3	/	/	/	/	/
Cc1ccccc1-c1cc2c(nn1)-c1ccccc1C2=O	1	63*	-6	97*	75*	70*	50*	Apaf-1 inh conf=61*;Rh110 interf inh=-7;Apaf1 inh interf=>100
COc1ccc(OC)c(Nc2cc3ccccc3c(=O)[nH]2)c1	9	68*	1	97*	71*	6	61*	Apaf-1 inh conf=94*;Rh110 interf inh=5;Apaf1 inh interf=>100
CN(C)c1ccc(C=Nc2ccc(N(C)C)cc2)cc1	2	28*	0	39	78*	6	4
Cc1ccc(NC2=CC(=O)C(=O)c3ccccc32)cc1	2	70*	0	87*	77*	73*	39*
CNC(=O)c1ccsc1NC(=O)c1ccc(S(=O)(=O)N2CCCc3ccccc32)cc1	3	-1	6	9	-22	/	/
COc1cc(/C=C2\C(=O)N(c3ccc(NC(C)=O)cc3)N=C2c2ccccc2)ccc1O	1	54*	-7	39	76*	27	12
CCOC(=O)CC[C@@H]1CC[C@]2(CCCN(Cc3cccs3)C2)O1	/	1	/	/	/	/	/
O=C(O)CCCNc1cc(N2CCN(C(=O)c3ccco3)CC2)c2noc3c2c1C(=O)c1ccccc1-3	6	30*	7	60*	53*	30	27*	Apaf-1 inh conf=28;Rh110 interf inh=1
CC(C)(C)N1C(=O)c2ccc(C(=O)O)cc2C1=O	0	-5	7	19	2	/	/
CCOc1ccc(-n2c(SCC(=O)Nc3ccc4c(c3)c3ccccc3n4CC)nnc2-c2cccnc2)cc1	/	0	/	/	/	/	/
CCC1Cc2c(nc(N)c3c(N)nc(N4CCCCC4)c(C#N)c23)O1 (centres undefined)	4	22	-1	7	1	/	/
COc1cc(C2C(C#N)=C(N)Oc3c2c(-c2ccccc2)nn3-c2ccccc2)cc(OC)c1OC (centres undefined)	2	80*	1	16	52*	14	10
CCCNC1=C(N(C(C)=O)c2cccc(F)c2)C(=O)c2ccccc2C1=O	5	26*	3	/	55*	41*	25*
SMILES	PP5 inh	TDP2 inh	PP1 inh	Apaf1 inhib	GSTO1 inh	GSTO1 inh conf	TDP2 inh conf	others
CC(N)C(=O)NC(CO)C(O)C(N)C=O (centres undefined)	/	6	/	/	/	/	/
COc1cccc(C(C[N+](=O)[O-])c2c(C)[nH]n(-c3ccccc3)c2=O)c1 (centres undefined)	12*	28*	2	97*	81*	4	21	PP5 conf=-1;PP1 counter 3x=-2;Apaf-1 inh conf=16;Rh110 interf inh=-7
O=c1[nH]c(Nc2ccccc2)cc2cc(Br)ccc12	14*	83*	-1	98*	58*	19	58*	PP5 conf=34*;PP1 counter 3x=8
Cc1cc(C(=O)NNC(=O)Nc2ccccc2)no1	-2	0	-1	4	-8	/	/
O=C(CC[C@H]1O[C@@H](n2ccc(=O)[nH]c2=O)[C@H](O)[C@@H]1O)NCCN1CCOCC1	/	-3	/	/	/	/	/
CC(=O)c1cccc(-c2ccc3c(=O)[nH]c(Nc4ccccc4)cc3c2)c1	9.7*	57*	13	96*	49*	12	52*	PP5 conf=29*;PP1 counter 3x=21*;Apaf-1 inh conf=88*;Rh110 interf inh=8
COCC(=O)N1CCN(C(=O)C(=O)c2cccc(C(F)(F)F)c2)CC1	/	-6	/	/	/	/	/
COc1ccccc1Nc1cc2cc(Br)ccc2c(=O)[nH]1	6	63*	5	97*	42*	12	57*	Apaf-1 inh conf=98*;Rh110 interf inh=16;Apaf1 inh interf=>100
O=c1[nH]c(Nc2ccccc2)cc2ccccc12	11*	69*	-1	96*	80*	47*	66*	PP5 conf=34*;PP1 counter 3x=0;Apaf-1 inh conf=94*;Rh110 interf inh=-1;Apaf1 inh interf=>100
Cc1ccnc(NC(c2cccnc2)c2ccc3cccnc3c2O)c1 (centres undefined)	4	-10	12	7	-43	/	/
O=C(CCCCl)NC1=NN(c2ccccc2)C(=O)C1	1	15	4	/	19	/	/
COc1cccc(/C=N/Nc2nnc(C)n2N)c1O	0	41*	0	3	41*	1	1
COc1ccc(S(=O)(=O)Nc2cc(SCC(=O)O)c(O)c3ccccc23)cc1	5	43*	1	85*	81*	54*	50*	Apaf-1 inh conf=41*;Rh110 interf inh=5;Apaf1 inh interf=>100
COC(=O)[C@]12CCCCC=C1N(Cc1ccco1)C(=O)[C@H](CC(=O)NCCc1ccccc1OC)C2	/	-9	/	/	/	/	/

Compound activity deposited in PubChem BioAssay by several laboratories.
